This is an account of results in paper PMC7471432 (Acta Pharmacologica Sinica, 2020).

Like-named read-outs stand apart in the source and are kept apart here.

The test system of assay [1] is isolated rat aorta strips. The following applies: 10 µmol/L GM; cited from earlier work.
The test system of the next assay is nACh receptors. Kind of assay: Acetylcholine-evoked currents, cultured rat hippocampal neurons. The following applies: 30 μmol/L GM. It counts as cell-based. Put shortly: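 Cultured rat hippocampal neurons were held at −60 mV in whole-cell mode, and acetylcholine-evoked currents were recorded at room temperature with and without test compound. Concentration–response data (IDrug/IControl) were fitted to a 3-parameter Hill equation to obtain IC50. Data are means ± SEM.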

The next assay has as its system GABA receptors. Kind of assay: GABA-induced currents, rat hippocampal neurons. The class given is cell-based. The following applies: n = 4. Put shortly: (§1)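 Whole-cell recordings were made at room temperature from rat hippocampal neurons held at −60 mV. Currents were activated by applying the corresponding ligand under continuous bath perfusion. Signals were filtered at 2 kHz and digitized at 10 kHz. Data are means ± SEM, tested by paired two-tailed t test against control.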

The subject of another assay is NMDA receptors. Kind of assay: NMDA-induced currents, rat hippocampal neurons. The following applies: n = 4. The class given is cell-based. A digest of the protocol: as §1
For the next assay, the system named is CaV currents. Kind of assay: Total CaV currents, whole-cell voltage-clamp, rat hippocampal neurons. It counts as cell-based. The following applies: read-out: IC50 on total CaV currents; holding −90 mV, test pulse 0 mV, n = 6. Put shortly: (§2)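 Rat hippocampal neurons were recorded in whole-cell voltage-clamp with a CsCl/TEA/5 mM MgATP internal (pH 7.2) and a bath containing 5 mM CaCl2 and 20 mM TEA-Cl (pH 7.4). Currents were evoked by steps from −90 mV to 0 mV at room temperature. Activation and inactivation curves were fitted with Boltzmann equations, and IC50 with a 3-parameter Hill equation.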

Assay [2] relates to cultured mouse hippocampal neurons. It counts as cell-based. A digest of the protocol: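 Hippocampi from E18 C57BL/6 mouse embryos were digested with 3 mg/mL proteinase for 8 min at 32 °C, triturated, and plated on poly-D-lysine coverslips. Cells were switched to serum-free Neurobasal-A/B-27 after 6 h and recorded after 12 days. Whole-cell current-clamp used a KCl/EGTA pipette (pH 7.2) and perfused NaCl/HEPES bath (pH 7.4), at room temperature.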

A further assay deals with NaV currents. The assay is described as follows: NaV currents, whole-cell voltage-clamp, acutely isolated rat hippocampal neurons. It counts as cell-based.
The test system of the next assay is HVA calcium currents. The assay is described as follows: High-voltage-activated. The following applies: 10 µmol/L GM. It counts as cell-based, rat. A digest of the protocol:
as §2

Assay [3] deals with 6-Hz-induced seizure model mice. Kind of assay: 6-Hz corneal kindling epilepsy test. The following applies: 100 mg/kg; GM oral 60 min prior to stimulation; 32 mA. The class given is in vivo, mouse.
The test system of assay [4] is MES-induced seizure model mice. The assay is described as follows: MES-induced seizure assay. The following applies: oral. It counts as in vivo, mouse.
The target of a further assay is T1, human Kir2.1 channels (Homo sapiens, UniProt P63252).
T1 sequence (P63252 1-427): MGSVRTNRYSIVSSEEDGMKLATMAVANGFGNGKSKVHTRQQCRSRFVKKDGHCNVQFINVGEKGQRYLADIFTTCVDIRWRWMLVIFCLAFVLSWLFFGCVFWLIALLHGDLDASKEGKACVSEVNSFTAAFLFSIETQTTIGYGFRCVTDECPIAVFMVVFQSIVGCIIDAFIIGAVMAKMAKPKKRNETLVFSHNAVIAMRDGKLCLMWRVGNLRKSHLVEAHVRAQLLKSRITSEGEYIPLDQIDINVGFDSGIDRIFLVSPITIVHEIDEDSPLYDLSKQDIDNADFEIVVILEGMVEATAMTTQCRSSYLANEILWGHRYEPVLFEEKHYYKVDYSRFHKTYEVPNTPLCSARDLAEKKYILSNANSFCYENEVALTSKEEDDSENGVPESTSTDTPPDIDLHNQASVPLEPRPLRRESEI
Kind of assay: Kir2.1 currents in HEK-293 cells stably expressing hKir2.1. The class given is cell-based. A digest of the protocol: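 HEK-293 cells stably expressing human Kir2.1 were held at −70 mV and given a 500 ms test pulse to −140 mV. The internal was 140 mM KCl with EGTA (pH 7.2) and the bath was NaCl/KCl (pH 7.4), at room temperature. Inhibition ratios are means ± SEM, compared with paired t test against control.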

Another assay relates to KA receptors. The assay is described as follows: KA-induced currents, rat hippocampal neurons. The following applies: n = 4. The class given is cell-based. A digest of the protocol: as §1
Another assay deals with AMPA receptors. The assay is described as follows: AMPA-induced currents, rat hippocampal neurons. It counts as cell-based. The following applies: n = 4. Put shortly:
as §1

In a further assay the test system is LVA calcium currents. Kind of assay: Low-voltage-activated. The class given is cell-based, rat. The following applies: 10 µmol/L GM. Put shortly: as §2
Assay [5] relates to transient outward potassium current (IA). The assay is described as follows: Transient outward potassium current. It counts as cell-based, rat. The following applies: read-out: IC50 on IA; n = 5. A digest of the protocol:
(§3)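 Rat hippocampal neurons were recorded in whole-cell voltage-clamp with a KCl/EGTA internal and a NaCl/KCl bath. Cells were held at −50 mV, prepulsed to −110 mV for 500 ms, then stepped from −110 to 40 mV. For IK, a 50 ms step to −50 mV removed IA, and amplitude was read at 300 ms. IA was read as peak. IC50 came from a 3-parameter Hill fit.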

For assay [6], the system named is delayed rectifier potassium current (IK). Kind of assay: Delayed rectifier potassium current. The following applies: read-out: IC50 on IK; n = 5. It counts as cell-based, rat. A digest of the protocol: as §3

Consider Geissoschizine methyl ether [GM], for which the “effect on Bay K8644- or Ca2+-induced contractions” value in assay [1] is “able to relax”. Besides, the “inhibition of acetylcholine-evoked currents” value in the assay with nACh receptors is given as “completely inhibited”. Moreover, in the assay with GABA receptors (30 µmol/L GM), the “change of GABA receptor-mediated currents” value is on record as “No remarkable changes”. In the assay with GABA receptors (100 µmol/L GM), the “modulation of GABA receptor-mediated currents” value is “very weak”. In addition, the “change of NMDA (glutamate) receptor-mediated currents” value with NMDA receptors (30 µmol/L GM) was “No remarkable changes”. Moreover, the “modulation of NMDA (glutamate) receptor-mediated currents” value with NMDA receptors (100 µmol/L GM) is listed as “very weak”. In addition, the 50% inhibitory concentration (IC50) (commonly the midpoint of a concentration-inhibition curve) with CaV currents came to 13.3 µM; in the assay with NaV currents (read-out: IC50 on NaV currents, holding −90 mV, test pulse −20 mV, n = 7), 10.2 µM; in assay [5] it was 50 µM; in [6], 1.6 µM. Moreover, the “resting membrane potential after GM perfusion” value in assay [2] was “did not change”. Also, the “inhibition ratio of firing frequency” value in assay [2] (1 μmol/L GM, n = 6) is 45.3% ± 3.7%; in [2] (3 μmol/L GM, n = 6), 49.6% ± 5.1%; in [2] (10 μmol/L GM, n = 6), 82.3% ± 1.1%; in [2] (30 μmol/L GM, n = 6) it was 97.8% ± 0.5%. Also, the “reduction of action potential amplitude” value is 9.5% ± 1.8% in assay [2] (3 μmol/L GM, n = 6); 20.9% ± 3.2% in [2] (10 μmol/L GM, n = 6); 100.0% in [2] (30 μmol/L GM, n = 6). In addition, the “half-width of the action potential” value in assay [2] (10 μmol/L GM, control 2.0 ± 0.2 ms, n = 6) is on record as 2.7 ± 0.4 ms. In the assay on NaV currents (10 µmol/L GM, control −45.1 ± 1.0 mV), the “half-activation voltage of NaV currents” value is −42.7 ± 0.8 mV. Besides, the “V1/2 of steady-state inactivation of NaV currents” value in the assay on NaV currents (10 µmol/L GM, control −54.4 ± 0.5 mV) is recorded as −61.4 ± 0.6 mV. The “change of activation curve of HVA currents” value in the assay on HVA calcium currents is “did not exhibit a remarkable change”. Also, the “reduction of HVA currents” value in the assay on HVA calcium currents (elicited at 0 mV, n = 7) was 28.5% ± 10.9%. Also, the “shift in inactivation curve of HVA currents” value in the assay with HVA calcium currents (n = 9) was “No significant shift”. Also, the “Protection rate (%)” value in assay [3] was found to be 70%. The “ED50 for protection against MES” value in assay [4] is reported as 78.9 (60.3–103.3) mg/kg. Also, the “inhibition ratio of Kir2.1 currents” value at human Kir2.1 channels (10 µmol/L GM, n = 5) is 1.3% ± 2.2%; at human Kir2.1 channels (30 µmol/L GM, n = 7) it was 3.8% ± 1.5%; at human Kir2.1 channels (100 µmol/L GM, n = 10) it was 13.9% ± 2.2%. Moreover, the “change of KA (glutamate) receptor-mediated currents” value with KA receptors (30 µmol/L GM) is on record as “No remarkable changes”. The “modulation of KA (glutamate) receptor-mediated currents” value in the assay on KA receptors (100 µmol/L GM) is listed as “very weak”. The “change of AMPA (glutamate) receptor-mediated currents” value in the assay with AMPA receptors (30 µmol/L GM) is listed as “No remarkable changes”. Also, the “modulation of AMPA (glutamate) receptor-mediated currents” value in the assay with AMPA receptors (100 µmol/L GM) is on record as “very weak”. For the same molecule, the “change of activation curve of LVA currents” value in the assay on LVA calcium currents was “did not exhibit a remarkable change”. In addition, the “reduction of LVA currents” value in the assay with LVA calcium currents (elicited at 0 mV, n = 7) is 48.4% ± 6.9%. Also, in the assay on LVA calcium currents (n = 5), the “effect on LVA current inactivation” value is reported as “lack of an effect”.
Consider `CC[C@@H](C(N)=O)N1CCCC1=O` [LEV, Levetiracetam, reference compound], for which the “Protection rate (%)” value in assay [3] amounted to 100%.
